Source: ChEMBL document CHEMBL1667761, “3-benzylamino-β-carboline derivatives induce apoptosis through G2/M arrest in human carcinoma cells HeLa S-3” (Eur J Med Chem, 2011)
pIC50: −log10 of the molar value. Activity calls are given as the source filed them. The calls are words filed in the database; no cut-off is given here.

How the values were obtained:
[1] = Antitumor activity against human HeLaS3 cells after 24 to 72 hrs by MTT assay; assay type: functional, cell-based, HeLa S3
In short: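 HeLa S-3 cells (MEM, 10% FBS, HEPES, NEAA, 2 mM L-glutamine, 5% CO2, 37 °C) seeded at 2 × 10⁴ cells/ml and cultured 3 h before exposure for 24–72 h at 37 °C. MTT (2 mg/ml) added for 4 h at 37 °C, formazan dissolved in DMSO, A540 read. Viability is expressed as % of control. IC50 is the concentration giving 50% growth inhibition, mean ± S.D. of four independent experiments run in triplicate.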

[2] = Cell cycle arrest in human HeLaS3 cells assessed as accumulation at S phase at 1 uM after 6 hrs by flow cytometry; assay type: functional, cell-based; conditions: HeLa S3
In short: (§1)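 HeLa S-3 cells exposed for 6, 12 or 24 h. Cells washed twice in ice-cold PBS, fixed in ice-cold 70% ethanol, and resuspended with 0.1 mg/ml RNase. Stained with […] PI and analysed by flow cytometry. Phase distribution (sub-G1, G1, S, G2/M) is reported as percentage of cells. Controls were untreated.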

[3] = Cell cycle arrest in human HeLaS3 cells assessed as accumulation at sub-G1 phase at 5 uM after 12 hrs by flow cytometry; assay type: functional, cell-based; conditions: HeLa S3; in short: as §1
[4] = Cell cycle arrest in human HeLaS3 cells assessed as accumulation at sub-G1 phase at 1 uM after 12 hrs by flow cytometry; assay type: functional, cell-based; conditions: HeLa S3; in short: as §1
[5] = Cell cycle arrest in human HeLaS3 cells assessed as accumulation at S phase at 5 uM after 24 hrs by flow cytometry; assay type: functional, cell-based; conditions: HeLa S3; in short: as §1
[6] = Cell cycle arrest in human HeLaS3 cells assessed as accumulation at G2/M phase at 1 uM after 12 hrs by flow cytometry; assay type: functional, cell-based; conditions: HeLa S3; in short: as §1
[7] = Cell cycle arrest in human HeLaS3 cells assessed as accumulation at G2/M phase at 5 uM after 12 hrs by flow cytometry; assay type: functional, cell-based; conditions: HeLa S3; in short: as §1
[8] = Cell cycle arrest in human HeLaS3 cells assessed as accumulation at S phase at 5 uM after 6 hrs by flow cytometry; assay type: functional, cell-based; conditions: HeLa S3; in short: as §1
[9] = Cell cycle arrest in human HeLaS3 cells assessed as accumulation at G2/M phase at 1 uM after 6 hrs by flow cytometry; assay type: functional, cell-based; conditions: HeLa S3; in short: as §1
[10] = Cell cycle arrest in human HeLaS3 cells assessed as accumulation at G2/M phase at 5 uM after 24 hrs by flow cytometry; assay type: functional, cell-based; conditions: HeLa S3; in short: as §1
[11] = Cell cycle arrest in human HeLaS3 cells assessed as accumulation at G1 phase at 5 uM after 6 hrs by flow cytometry; assay type: functional, cell-based; conditions: HeLa S3; in short: as §1
[12] = Cell cycle arrest in human HeLaS3 cells assessed as accumulation at G1 phase at 1 uM after 12 hrs by flow cytometry; assay type: functional, cell-based; conditions: HeLa S3; in short: as §1
[13] = tested on: HeLa S3; test: Induction of apoptosis in human HeLaS3 cells assessed as DNA fragmentation after 24 hrs by agarose gel electrophoresis; assay type: functional, cell-based
In short: (§2)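 HeLa S-3 cells exposed for 12–48 h, then pellets lysed in 0.6% sarcosine, 20 mM Tris-HCl pH 7.4, 20 mM EDTA. Lysate treated with RNase A for 2 h at 50 °C, then proteinase K overnight at 50 °C. DNA extracted with phenol/chloroform, run on 2% agarose in TAE at 50 V, stained with ethidium bromide, and visualised under UV.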

[14] = tested on: HeLa S3; test: Induction of apoptosis in human HeLaS3 cells assessed as DNA fragmentation after 48 hrs by agarose gel electrophoresis; assay type: functional, cell-based; in short: as §2
[15] = tested on: HeLa S3; test: Induction of apoptosis in human HeLaS3 cells assessed as cleaved caspase-3 at 5 times IC50 by Western blot method; assay type: functional, cell-based
In short: (§3)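 HeLa S-3 cells treated for 24 h at 5-fold the IC50, alongside non-treated controls. Cells lysed in RIPA buffer (pH 8.0) with protease inhibitors and the whole-cell extract separated by SDS-PAGE, then transferred to PVDF. Blots blocked in 5% skim milk/TTBS and probed with anti-cdc2, cdk2 or cleaved caspase-3 antibodies (1:1000). β-actin (1:5000) served as loading control. Detection by HRP secondary antibody and ECL.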

[16] = Cell cycle arrest in human HeLaS3 cells assessed as effect on cdk2 protein level at 5 times IC50 by Western blot method; assay type: functional, cell-based; conditions: HeLa S3; in short: as §3
[17] = Cell cycle arrest in human HeLaS3 cells assessed as accumulation at G2/M phase at 1 uM after 24 hrs by flow cytometry; assay type: functional, cell-based; conditions: HeLa S3; in short: as §1
[18] = Cell cycle arrest in human HeLaS3 cells assessed as accumulation at G1 phase at 5 uM after 12 hrs by flow cytometry; assay type: functional, cell-based; conditions: HeLa S3; in short: as §1
[19] = Cell cycle arrest in human HeLaS3 cells assessed as accumulation at G1 phase at 5 uM after 24 hrs by flow cytometry; assay type: functional, cell-based; conditions: HeLa S3; in short: as §1
[20] = Cell cycle arrest in human HeLaS3 cells assessed as accumulation at S phase at 1 uM after 24 hrs by flow cytometry; assay type: functional, cell-based; conditions: HeLa S3; in short: as §1
[21] = Cell cycle arrest in human HeLaS3 cells assessed as accumulation at G1 phase at 1 uM after 6 hrs by flow cytometry; assay type: functional, cell-based; conditions: HeLa S3; in short: as §1
[22] = Cell cycle arrest in human HeLaS3 cells assessed as accumulation at sub-G1 phase at 5 uM after 24 hrs by flow cytometry; assay type: functional, cell-based; conditions: HeLa S3; in short: as §1
[23] = Cell cycle arrest in human HeLaS3 cells assessed as accumulation at S phase at 1 uM after 12 hrs by flow cytometry; assay type: functional, cell-based; conditions: HeLa S3; in short: as §1
[24] = Cell cycle arrest in human HeLaS3 cells assessed as increase in cdc2 protein level at 5 times IC50 by Western blot method; assay type: functional, cell-based; conditions: HeLa S3; in short: as §3
[25] = Cell cycle arrest in human HeLaS3 cells assessed as accumulation at sub-G1 phase at 1 uM after 6 hrs by flow cytometry; assay type: functional, cell-based; conditions: HeLa S3; in short: as §1
[26] = Cell cycle arrest in human HeLaS3 cells assessed as accumulation at sub-G1 phase at 5 uM after 6 hrs by flow cytometry; assay type: functional, cell-based; conditions: HeLa S3; in short: as §1
[27] = Cell cycle arrest in human HeLaS3 cells assessed as accumulation at S phase at 5 uM after 12 hrs by flow cytometry; assay type: functional, cell-based; conditions: HeLa S3; in short: as §1
[28] = tested on: HeLa S3; test: Induction of apoptosis in human HeLaS3 cells assessed as appearance of fragmented nuclei at 5 times IC50 after 48 hrs by Hoechst staining; assay type: functional, cell-based
In short: (§4)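 Stained with Hoechst 33342 (1 µg/ml) for 40 min at 37 °C. Nuclei were examined by confocal laser microscopy, and apoptosis was scored from chromatin condensation and fragmented nuclei.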

[29] = Cell cycle arrest in human HeLaS3 cells assessed as accumulation at G2/M phase at 5 uM after 6 hrs by flow cytometry; assay type: functional, cell-based; conditions: HeLa S3; in short: as §1
[30] = Cell cycle arrest in human HeLaS3 cells assessed as accumulation at G1 phase at 1 uM after 24 hrs by flow cytometry; assay type: functional, cell-based; conditions: HeLa S3; in short: as §1
[31] = Cell cycle arrest in human HeLaS3 cells assessed as accumulation at sub-G1 phase at 1 uM after 24 hrs by flow cytometry; assay type: functional, cell-based; conditions: HeLa S3; in short: as §1
[32] = tested on: HeLa S3; test: Induction of apoptosis in human HeLaS3 cells assessed as appearance of fragmented nuclei at 10 times IC50 after 48 hrs by Hoechst staining; assay type: functional, cell-based; in short: as §4

SMILES: CC(C)(C)OC(=O)NCCOc1cccc(CNc2cc3c(cn2)[nH]c2ccccc23)c1
- pIC50 ([1]; Homo sapiens, HeLa S3): 4.80

SMILES: CC(C)(C)OC(=O)NCCOc1ccc(CNc2cc3c(cn2)[nH]c2ccccc23)cc1
- pIC50 ([1]; Homo sapiens, HeLa S3): 4.38

SMILES: C[n+]1cc2[nH]c3ccccc3c2cc1NCc1ccccc1 [listing 1 of 4 here]
- Activity [2]: 21.9%
- Activity [3]: 3.2%
- Activity [4]: 10.3%
- Activity [5]: 3.6%
- Activity [6]: 73.5%
- Activity [7]: 78.5%
- Activity [8]: 13.8%
- Activity [9]: 46.1%
- Activity [10]: 82.3%
- Activity [11]: 29.7%
- Activity [12]: 7.8%
- Activity [13]: inactive
- Activity [14]: Active
- Activity [15]: Active
- Activity [16]: inactive
- Activity [17]: 13.8%
- Activity [18]: 6.1%
- Activity [19]: 4.4%
- Activity [20]: 13.6%
- Activity [21]: 31.5%
- Activity [22]: 6.9%
- Activity [23]: 8.7%
- Activity [24]: Active
- Activity [25]: 4.7%
- Activity [26]: 2.8%
- Activity [27]: 10%
- Activity [28]: Active
- Activity [29]: 50.5%
- Activity [30]: 38.4%
- Activity [31]: 34.6%
- Activity [32]: Active

SMILES: CCNc1cc2c3ccccc3nc-2c[nH]1
- pIC50 ([1]; Homo sapiens, HeLa S3): 4.72

SMILES: c1ccc(CCCNc2cc3c(cn2)[nH]c2ccccc23)cc1
- pIC50 ([1]; Homo sapiens, HeLa S3): 4.68

SMILES: C[n+]1cc2[nH]c3ccccc3c2cc1NCc1ccccc1 [listing 2 of 4 here]
- pIC50 ([1]; hela s3): 5.00

SMILES: CNc1cc2c(cn1)[nH]c1ccccc12
- pIC50 ([1]; Homo sapiens, HeLa S3): 4.00

SMILES: c1ccc2c(c1)[nH]c1cnccc12 [NORHARMANE]
- pIC50 ([1]; Homo sapiens, HeLa S3): < 4.00

SMILES: CC(C)(C)CNc1cc2c(cn1)[nH]c1ccccc12
- pIC50 ([1]; Homo sapiens, HeLa S3): 4.77

SMILES: COC(=O)c1ccc(CNc2cc3c(cn2)[nH]c2ccccc23)cc1
- pIC50 ([1]; Homo sapiens, HeLa S3): 4.35

SMILES: C[n+]1cc2[nH]c3ccccc3c2cc1NCc1ccccc1 [listing 3 of 4 here]
- pIC50 ([1]; hela s3): 4.00

SMILES: C[n+]1cc2[nH]c3ccccc3c2cc1NCc1ccccc1 [listing 4 of 4 here]
- pIC50 ([1]; hela s3): 6.27

SMILES: c1ccc(CCNc2cc3c(cn2)[nH]c2ccccc23)cc1
- pIC50 ([1]; Homo sapiens, HeLa S3): 4.66

SMILES: COC(=O)c1cccc(CNc2cc3c(cn2)[nH]c2ccccc23)c1
- pIC50 ([1]; Homo sapiens, HeLa S3): 4.77

SMILES: c1ccc(CNc2cc3c(cn2)[nH]c2ccccc23)cc1
- Activity [2]: 19%
- Activity [3]: 3%
- Activity [4]: 3.7%
- pIC50 ([1]; Homo sapiens, HeLa S3): 6.92
- Activity [5]: 3.9%
- Activity [6]: 84.3%
- Activity [7]: 68.1%
- Activity [8]: 12.2%
- Activity [9]: 46.1%
- Activity [10]: 80.5%
- Activity [11]: 34%
- Activity [12]: 2.9%
- Activity [13]: Active
- Activity [15]: Active
- Activity [16]: inactive
- Activity [17]: 92.2%
- Activity [18]: 13.8%
- Activity [19]: 4.9%
- Activity [20]: 2.6%
- Activity [21]: 31.5%
- Activity [22]: 8.3%
- Activity [23]: 9.4%
- Activity [24]: Active
- Activity [25]: 3.8%
- Activity [26]: 3.3%
- Activity [27]: 12.5%
- Activity [28]: Active
- Activity [29]: 47.3%
- Activity [30]: 1.1%
- Activity [31]: 3.7%
- Activity [32]: Active

SMILES: CC(C)CNc1cc2c(cn1)[nH]c1ccccc12
- pIC50 ([1]; Homo sapiens, HeLa S3): 4.89

SMILES: Oc1cccc(CNc2cc3c(cn2)[nH]c2ccccc23)c1
- Activity [2]: 20%
- Activity [3]: 5.9%
- Activity [4]: 9.5%
- pIC50 ([1]; Homo sapiens, HeLa S3): 6.04
- Activity [5]: 6.8%
- Activity [6]: 31.3%
- Activity [7]: 76.7%
- Activity [8]: 14.1%
- Activity [9]: 36.3%
- Activity [10]: 53.3%
- Activity [11]: 27.3%
- Activity [12]: 48.8%
- Activity [13]: Active
- Activity [15]: Active
- Activity [16]: inactive
- Activity [17]: 17.1%
- Activity [18]: 7.2%
- Activity [19]: 15.8%
- Activity [20]: 17.4%
- Activity [21]: 36.2%
- Activity [22]: 21.3%
- Activity [23]: 10.7%
- Activity [24]: Active
- Activity [25]: 8.2%
- Activity [26]: 3.5%
- Activity [27]: 8.9%
- Activity [28]: Active
- Activity [29]: 52.9%
- Activity [30]: 58.5%
- Activity [31]: 7.5%
- Activity [32]: Active
